Test results from paper PMC6146057 (ACS chemical neuroscience, 2018).
Entries after “also recorded” stand apart in the source; their conditions may differ.

Assays:
human M2–M5 = assay: Calcium mobilization selectivity, human M2–M5; type: cell-based; settings: Figure 4A
How it was run: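 Muscarinic receptor-expressing CHO cells were plated at 20,000 cells/well in medium without G418 the day before. They were loaded with 1.15 μM Fluo-4 AM for 45 min at 37 °C in HBSS with 20 mM HEPES and 2.5 mM probenecid. Test compound (10-point 1:3 series, top final 30 μM) was added for 2.5 min, then EC20 ACh for 1 min. Calcium flux was fitted with a four-parameter logistic curve.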

rat M1 = biological target: T1, rat M1 (Rattus norvegicus, UniProt P08482); assay: [3H]-NMS competition radioligand binding; settings: up to 30 μM, rat M1-CHO membranes
T1 sequence (P08482 1-460): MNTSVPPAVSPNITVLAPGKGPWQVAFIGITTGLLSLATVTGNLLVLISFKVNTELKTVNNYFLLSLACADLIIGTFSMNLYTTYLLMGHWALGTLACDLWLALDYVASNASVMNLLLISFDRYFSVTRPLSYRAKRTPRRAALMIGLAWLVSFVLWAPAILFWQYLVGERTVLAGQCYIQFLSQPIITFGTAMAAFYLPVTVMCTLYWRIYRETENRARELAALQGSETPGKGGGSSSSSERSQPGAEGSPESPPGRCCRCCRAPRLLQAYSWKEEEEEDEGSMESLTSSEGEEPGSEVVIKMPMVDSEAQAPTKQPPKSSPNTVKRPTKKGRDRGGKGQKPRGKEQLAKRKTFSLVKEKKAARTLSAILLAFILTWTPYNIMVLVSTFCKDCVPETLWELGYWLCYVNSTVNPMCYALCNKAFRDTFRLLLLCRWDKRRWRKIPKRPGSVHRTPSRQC
How it was run: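 Rat M1-CHO membranes (10 μg) were incubated with test compound (11-point 1:3 series, top final 30 μM) and 0.088 nM [3H]-NMS (Kd). Binding buffer was 20 mM HEPES, 10 mM MgCl2 and 100 mM NaCl, pH 7.4, for 1 h at room temperature with shaking. Nonspecific binding was defined with 10 μM atropine. Samples were filtered, washed three times with ice-cold Tris buffer and counted by scintillation.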

[1] = tested on: layer V medial prefrontal cortex fEPSPs; assay: Extracellular field electrophysiology in layer V prelimbic mPFC slices; design: species or system mouse
How it was run: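 Coronal prelimbic slices (400 μm) recovered in NMDG-HEPES solution (pH 7.3) for 8–10 min at 32 °C, then were perfused with ACSF at 2 mL/min and 30–32 °C. Layer V fEPSPs were evoked from layers II–III (200 μs, 0.05 Hz) or optically in ChR2-injected mice. Compound alone was bath-applied for 20 min. Alternatively, 10 μM compound was applied for 10 min, then with 3 μM OxoM for 10 min. Slope was measured 46–50 min after washout.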

[2] = Plasma protein binding by equilibrium dialysis, rat; type: in vitro ADME; settings: pH 7.4
How it was run: (§1)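 Plasma spiked with test article was dialysed against 25 mM phosphate buffer, pH 7.4, by equilibrium dialysis for 4 h at 37 °C with shaking. Aliquots from each chamber were matrix-matched, extracted with ice-cold acetonitrile, centrifuged and quantified by LC/MS/MS.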

[3] = Plasma protein binding by equilibrium dialysis, cyno; type: in vitro ADME; settings: cynomolgus monkey, pH 7.4
How it was run: as §1

[4] = tested on: 68 GPCRs, ion channels, and transporters; assay: Eurofins Lead Profiling panel; type: binding; settings: @10 μM, 68 targets

## O=C(N[C@H]1CCCC[C@@H]1O)[C@H]1CN(Cc2ccc(-n3cccn3)cc2)c2ccccc2O1 [VU0486846, (2R)-N-[(1S,2S)-2-Hydroxycyclohexyl]-4-[(4-pyrazol-1-ylphenyl)-methyl]-2,3-dihydro-1,4-benzoxazine-2-carboxamide]
Human M2–M5
  Activity at human M2–M5 (selectivity): highly selective
Human M2–M5; listed as 16
  Activity at human M2–M5 (selectivity): inactive
Rat M1
  Inhibition of orthosteric [3H]-NMS binding: no displacement of [^3H]-NMS binding; also recorded: does not substantially inhibit binding
[1]; 3 μM VU0486846 + 10 μM CCh, electrically evoked, p < 0.05
  Magnitude of LTD, PAM + CCh vs CCh alone: significant increase in the magnitude of LTD
[1]; 3 μM bath application 20 min, electrically evoked layer V fEPSPs
  Change in fEPSP slope, compound alone (agonist activity in PFC): no significant change
[1]; 10 μM VU0486846 + 3 μM OxoM, optically evoked, p < 0.05
  Magnitude of LTD, PAM + OxoM vs OxoM alone: significantly enhanced
[2]
  fraction unbound at 4 h: 0.11
[3]
  fraction unbound at 4 h: 0.016
[4]
  inhibition at any target in the panel: ≤ 50%
